The record followed here is ChEMBL document CHEMBL3112441, “Synthesis, anticonvulsant activity and molecular properties prediction of dialkyl 1-(di(ethoxycarbonyl)methyl)-2,6-dimethyl-4-substituted-1,4-dihydropyridine-3,5-dicarboxylates” (Eur J Med Chem, 2014).

Data set [1] has as its system Rattus norvegicus. Nature of the data set: Anticonvulsant activity in Wistar albino rat assessed as protection against subcutaneous pentylenetetrazole-induced mortality at 5 mg/kg, ip pretreated for 1 hr followed by pentylenetetrazole challenge measured over 300 secs relative to control. Format: functional. The note with it: sc.
The test system of data set [2] is Rattus norvegicus. The data set can be described thus: Anticonvulsant activity in Wistar albino rat assessed as protection against subcutaneous pentylenetetrazole-induced seizures by measuring latency period at 5 mg/kg, ip pretreated for 1 hr followed by pentylenetetrazole challenge measured over 300 secs (reference value: 72 +/- 2 secs). Format: functional.
Data set [3] relates to Rattus norvegicus. The data set can be described thus: Anticonvulsant activity in Wistar albino rat assessed as protection against subcutaneous pentylenetetrazole-induced mortality at 30 mg/kg, po pretreated for 1 hr followed by pentylenetetrazole challenge relative to control. Format: functional.
The subject of data set [4] is Rattus norvegicus. The data set can be described thus: Anticonvulsant activity in Wistar albino rat assessed as protection against maximal electroshock-induced electroconvulsive seizures at 30 mg/kg, po pretreated for 1 hr followed by maximal electroshock challenge relative to control. Format: functional.
Data set [5] relates to Rattus norvegicus. Nature of the data set: Anticonvulsant activity in Wistar albino rat assessed as protection against maximal electroshock-induced seizures by measuring duration of limb extension at 30 mg/kg, po pretreated for 1 hr followed by maximal electroshock challenge (reference value: 16 +/- 1 secs). Format: functional. (In general: In the maximal electroshock model the usual endpoint is tonic extension of the hind limbs.)

The test system of data set [6] is Rattus norvegicus. The data set can be described thus: Anticonvulsant activity in Wistar albino rat assessed as protection against subcutaneous pentylenetetrazole-induced seizures by measuring latency period at 30 mg/kg, po pretreated for 1 hr followed by pentylenetetrazole challenge measured over 300 secs (reference value: 72 +/- 2 secs). The data set is classed as functional.

The subject of data set [7] is Rattus norvegicus. Nature of the data set: Anticonvulsant activity in Wistar albino rat assessed as protection against maximal electroshock-induced electroconvulsive seizures at 10 mg/kg, po pretreated for 1 hr followed by maximal electroshock challenge relative to control. Format: functional. Put shortly:
(§1)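 Adult male Wistar rats (150–250 g), six per group, dosed orally 10 mg/kg as suspension in 0.5% sodium carboxymethylcellulose; vehicle control. After 1 h, maximal electroshock of 150 mA for 0.2 s was given via corneal electrodes. Duration of hind limb extension was recorded, and its abolition or reduction was taken as the anticonvulsant index. Values are mean ± SEM, n = 6, analysed by one-way ANOVA with Dunnett's test.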

The subject of data set [8] is Rattus norvegicus. Nature of the data set: Anticonvulsant activity in Wistar albino rat assessed as protection against maximal electroshock-induced seizures by measuring duration of limb extension at 10 mg/kg, po pretreated for 1 hr followed by maximal electroshock challenge (reference value: 16 +/- 1 secs). Format: functional. Put shortly: as §1
Data set [9] relates to Rattus norvegicus. The data set can be described thus: Anticonvulsant activity in Wistar albino rat assessed as protection against […] at 10 mg/kg, po pretreated for 1 hr followed by pentylenetetrazole challenge measured over 300 secs relative to control. Format: functional.
Data set [10] has as its system Rattus norvegicus. Nature of the data set: Anticonvulsant activity in Wistar albino rat assessed as protection against subcutaneous pentylenetetrazole-induced seizures by measuring latency period at 10 mg/kg, po pretreated for 1 hr followed by pentylenetetrazole challenge measured over 300 secs (reference value: 72 +/- 2 secs). Format: functional.
The next data set concerns Mus musculus. Nature of the data set: Toxicity in Swiss albino mouse up to 100 mg/kg, po measured over 7 days. The note with it: in vivo, 168 h. The arrangement: dose 100 mg/kg, route oral. Format: organism-based. The procedure, abridged:
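Acute oral toxicity followed OECD-425. Swiss albino mice (18–20 g), 5 per group, were dosed orally at different levels and observed for death over seven days.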

In general, mortality refers to the share of the test organisms that died.

For `CN1C(=O)CN=C(c2ccccc2)c2cc(Cl)ccc21` [DIAZEPAM], the mortality at 5 mg/kg in the data set with Rattus norvegicus [1] was determined as 66.6%. Further, the Time with Rattus norvegicus [2] stood at 266 s.

For the molecule `COC(=O)C1=C(C)NC(C)=C(C(=O)OC)C1c1ccccc1[N+](=O)[O-]` [NIFEDIPINE], in the data set with Rattus norvegicus [3], the mortality at 30 mg/kg is 33.3%. In addition, the Activity in the data set with Rattus norvegicus [4] is reported as 56.8%. Moreover, the Time with Rattus norvegicus [5] was 7 s; in the data set on Rattus norvegicus [6], 215 s.

Regarding `CCOC(=O)C(C(=O)OCC)N1C(C)=C(C(=O)OC)C(c2ccccc2[N+](=O)[O-])C(C(=O)OC)=C1C`, the results for the Activity with Rattus norvegicus [7] and in the data set on Mus musculus were 39.6% and “Non-toxic”, respectively. The Time was found to be 10 s with Rattus norvegicus [8] and 295 s in the data set with Rattus norvegicus [10]. For the same molecule, the mortality at 10 mg/kg in the data set on Rattus norvegicus [9] was 0%.

On to `CCOC(=O)C(C(=O)OCC)N1C(C)=C(C(=O)OC)C(Cc2ccccc2)C(C(=O)OC)=C1C`, for which the figures for the Activity in the data set with Rattus norvegicus [7] and with Mus musculus were 14.5% and “Non-toxic”, respectively. Moreover, the Time in the data set on Rattus norvegicus [8] was determined as 14 s; in the data set on Rattus norvegicus [10], 285 s. Besides, the mortality at 10 mg/kg in the data set on Rattus norvegicus [9] was 33.3%.

Turning to `CCOC(=O)C1=C(C)N(C(C(=O)OCC)C(=O)OCC)C(C)=C(C(=O)OCC)C1CCc1ccccc1`, the Activity in the data set on Rattus norvegicus [7] was 8.3%; in the data set with Mus musculus, “Non-toxic”. Besides, the figures for the Time in the data set with Rattus norvegicus [8] and with Rattus norvegicus [10] were 15 s and 246 s, respectively. The mortality at 10 mg/kg in the data set with Rattus norvegicus [9] turned out to be 33.3%.

On to `CCOC(=O)C1=C(C)N(C(C(=O)OCC)C(=O)OCC)C(C)=C(C(=O)OCC)C1/C=C/c1ccccc1`, for which the Activity in the data set with Rattus norvegicus [7] is listed as 22.9%; in the data set on Mus musculus, “Non-toxic”. Also, the Time is given as 12 s in the data set on Rattus norvegicus [8] and greater than 300 s with Rattus norvegicus [10]. In addition, the mortality at 10 mg/kg with Rattus norvegicus [9] was found to be 0%.

As for `CCOC(=O)C1=C(C)N(C(C(=O)OCC)C(=O)OCC)C(C)=C(C(=O)OCC)C1c1ccccc1[N+](=O)[O-]`, the Activity in the data set with Rattus norvegicus [7] is reported as 22.9%; with Mus musculus, “Non-toxic”. The Time in the data set on Rattus norvegicus [8] is given as 12 s; in the data set with Rattus norvegicus [10], 230 s. The mortality at 10 mg/kg in the data set on Rattus norvegicus [9] turned out to be 0%.

Turning to `CCOC(=O)C1=C(C)N(C(C(=O)OCC)C(=O)OCC)C(C)=C(C(=O)OCC)C1c1ccccc1`, the results for the Activity in the data set with Rattus norvegicus [7] and in the data set on Mus musculus were 16.6% and “Non-toxic”, respectively. Besides, the Time in the data set with Rattus norvegicus [8] is on record as 13 s; in the data set with Rattus norvegicus [10], 283 s. For the same molecule, the mortality at 10 mg/kg in the data set with Rattus norvegicus [9] was 0%.

Regarding `CCOC(=O)C(C(=O)OCC)N1C(C)=C(C(=O)OC)C(/C=C/c2ccccc2)C(C(=O)OC)=C1C`, the Activity is 41.6% in the data set on Rattus norvegicus [7] and “Non-toxic” in the data set on Mus musculus. Besides, the Time was found to be 9 s in the data set on Rattus norvegicus [8] and 268 s in the data set on Rattus norvegicus [10]. In addition, in the data set on Rattus norvegicus [9], the mortality at 10 mg/kg worked out at 100%.

For the molecule `CCOC(=O)C(C(=O)OCC)N1C(C)=C(C(=O)OC)CC(C(=O)OC)=C1C`, the Activity in the data set with Rattus norvegicus [7] is given as 14.5%; in the data set with Mus musculus, “Non-toxic”. Further, the Time in the data set with Rattus norvegicus [8] was 13 s; with Rattus norvegicus [10], 126 s. Also, the mortality at 10 mg/kg in the data set on Rattus norvegicus [9] turned out to be 0%.

As to `O=C1NC(=O)C(c2ccccc2)(c2ccccc2)N1` [PHENYTOIN], the Activity in the data set on Rattus norvegicus [4] was 62.5%. In addition, in the data set with Rattus norvegicus [5], the Time amounted to 6 s.

For the molecule `CCOC(=O)C1=C(C)N(C(C(=O)OCC)C(=O)OCC)C(C)=C(C(=O)OCC)C1Cc1ccccc1`, the Activity is 10.4% in the data set with Rattus norvegicus [7] and “Non-toxic” in the data set on Mus musculus. Also, the Time with Rattus norvegicus [8] turned out to be 14 s; in the data set with Rattus norvegicus [10] it was 265 s. Moreover, in the data set with Rattus norvegicus [9], the mortality at 10 mg/kg worked out at 66.6%.

With `CCOC(=O)C1=C(C)N(C(C(=O)OCC)C(=O)OCC)C(C)=C(C(=O)OCC)C1/C=C/c1ccc([N+](=O)[O-])cc1`, the Activity with Rattus norvegicus [7] is given as 50%; in the data set with Mus musculus, “Non-toxic”. Further, the Time in the data set on Rattus norvegicus [8] is 8 s; in the data set with Rattus norvegicus [10] it was greater than 300 s. Besides, the mortality at 10 mg/kg in the data set with Rattus norvegicus [9] turned out to be 0%.

Turning to `CCOC(=O)C1=C(C)N(C(C(=O)OCC)C(=O)OCC)C(C)=C(C(=O)OCC)C1`, the results for the Activity in the data set with Rattus norvegicus [7] and with Mus musculus were 41.6% and “Non-toxic”, respectively. Further, the Time in the data set on Rattus norvegicus [8] was 9 s; in the data set with Rattus norvegicus [10], 192 s. The mortality at 10 mg/kg with Rattus norvegicus [9] was found to be 0%.

Regarding `CCOC(=O)C(C(=O)OCC)N1C(C)=C(C(=O)OC)C(/C=C/c2ccc([N+](=O)[O-])cc2)C(C(=O)OC)=C1C`, the figures for the Activity in the data set with Rattus norvegicus [7] and with Mus musculus were 52.1% and “Non-toxic”, respectively. Further, the values for the Time in the data set on Rattus norvegicus [8] and with Rattus norvegicus [10] were 7 s and greater than 300 s, respectively. Besides, the mortality at 10 mg/kg with Rattus norvegicus [9] is 0%.

Consider `CCOC(=O)C(C(=O)OCC)N1C(C)=C(C(=O)OC)C(c2ccccc2)C(C(=O)OC)=C1C`, for which the Activity was 25% with Rattus norvegicus [7] and “Non-toxic” in the data set with Mus musculus. The Time in the data set on Rattus norvegicus [8] was 12 s; in the data set with Rattus norvegicus [10], greater than 300 s. The mortality at 10 mg/kg in the data set on Rattus norvegicus [9] came to 33.3%.

Take `CCOC(=O)C(C(=O)OCC)N1C(C)=C(C(=O)OC)C(CCc2ccccc2)C(C(=O)OC)=C1C`: the Activity is listed as 20.8% in the data set on Rattus norvegicus [7] and “Non-toxic” in the data set on Mus musculus. For the same molecule, the Time in the data set with Rattus norvegicus [8] was 13 s; in the data set on Rattus norvegicus [10] it was greater than 300 s. The mortality at 10 mg/kg with Rattus norvegicus [9] was 66.6%.
